# PGC1a acetyl inh – inhibitors of PGC1a acetylation signal, primary screen, cell-based, U2OS, AlphaScreen, inhibitor mode. inhibition, % at 15.6 µM. AlphaScreen anti-acetyl-lysine; with virally co-expressed GCN5 acetyltransferase. 0.17% of 350,000 active;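 active = every replicate shows inhibition of at least 40%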;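 also: 0% = neutral control wells and 100% = positive control wells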
# Cneo AK release – Cryptococcus neoformans cell lysis inducers, primary screen, AK release luminescence, single concentration; C. neoformans lysis, adenylate kinase release luminescence, 4 h; normalised: neutral wells 0, clomiphene wells 100; lysis activity, % at 15 µM; 0.2% of 360,000 active;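 active = mean lysis activity across replicates of at least 80%, whatever share of replicates individually reach that level; inactive = mean lysis activity below 80%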
#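 Material – Cryptococcus neoformans yeast cells · Quantity – 5 × 10^6 yeast cells/mL · Buffer or medium – YPD medium · Compound – single dose · Timing – 4 h static compound exposure, 37 °C, read 1 h post-reagent · Signal – adenylate kinase release luminescence · Read-out basis – lysis from increased AK signal · Benchmarks – Clomiphene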
# rRNA inh HTS – reduced GFP signal of wild-type E. coli, primary screen, bacterial rRNA inhibitor project, GFP/RFP fluorescence, OD600, single point; GFP signal change (wild-type ribosome), % (no concentration beside the values); E. coli WT GFP vs humanized-ribosome RFP mutants, 24 h; active compounds read low; DMSO median 0, no signal -100; 1.6% of 350,000 active; AID 720706, 2013;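 active = significant combined selectivity score with lowered wild-type GFP, culture density cut under 30%, mutant RFP and density less affected; inactive = any of these conditions unmet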
# ERAP1 HTS inh – human ERAP1 aminopeptidase inhibitors, primary screen, biochemical, single point, plate reader | Endoplasmic reticulum aminopeptidase 1 (Homo sapiens), Q9NZ08 | recombinant ERAP1, Leu-AMC fluorescence, 60 min | 0.15% of 340,000 active | inhibition, % at 10.7 µM;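 active = mean replicate inhibition of at least 30%, or all replicates individually reaching that 30% level; inactive = mean below 30% and not every replicate reaching it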;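 also: 0% = neutral control wells and 100% = L-leucinethiol positive control wells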
# Target sequence (Q9NZ08 whole entry, looked up): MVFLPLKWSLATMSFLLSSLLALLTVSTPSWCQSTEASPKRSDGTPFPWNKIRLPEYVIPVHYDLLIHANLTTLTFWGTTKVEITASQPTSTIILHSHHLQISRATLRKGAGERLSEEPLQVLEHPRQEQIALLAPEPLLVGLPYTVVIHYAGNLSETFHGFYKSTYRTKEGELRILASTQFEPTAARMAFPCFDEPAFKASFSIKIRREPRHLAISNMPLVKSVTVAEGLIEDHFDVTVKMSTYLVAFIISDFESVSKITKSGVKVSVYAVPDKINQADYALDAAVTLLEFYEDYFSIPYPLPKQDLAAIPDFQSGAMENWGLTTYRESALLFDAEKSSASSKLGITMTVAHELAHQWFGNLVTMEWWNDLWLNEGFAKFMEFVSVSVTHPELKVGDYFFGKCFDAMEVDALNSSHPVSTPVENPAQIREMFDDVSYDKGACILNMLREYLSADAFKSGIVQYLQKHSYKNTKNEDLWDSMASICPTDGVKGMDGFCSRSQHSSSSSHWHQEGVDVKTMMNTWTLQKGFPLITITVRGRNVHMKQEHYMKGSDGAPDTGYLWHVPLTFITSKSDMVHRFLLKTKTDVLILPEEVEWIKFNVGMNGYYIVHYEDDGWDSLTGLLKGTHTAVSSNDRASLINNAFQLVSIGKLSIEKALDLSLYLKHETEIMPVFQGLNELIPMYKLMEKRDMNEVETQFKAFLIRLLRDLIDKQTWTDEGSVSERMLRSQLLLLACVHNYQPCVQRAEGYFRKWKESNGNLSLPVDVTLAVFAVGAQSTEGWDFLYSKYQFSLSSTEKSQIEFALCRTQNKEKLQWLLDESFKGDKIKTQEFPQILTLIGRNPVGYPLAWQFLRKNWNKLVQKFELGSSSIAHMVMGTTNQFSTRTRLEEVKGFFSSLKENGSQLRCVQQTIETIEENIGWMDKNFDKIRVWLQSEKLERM
# FGF22 binding – binders of human FGF22 protein, primary screen, FGF22 synaptogenesis inhibitor project, biophysical, thermal shift, single point; recombinant FGF22 thermal shift, SYPRO orange fluorescence; percent of sucrose octasulfate shift, DMSO zero; activity (Tm shift, normalised), % at 9.99 µM; 1.5% of 340,000 active;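 active = mean Tm shift, scaled 0 neutral to 100 positive control, at about 1.3% or above, every replicate too, limit read from the data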
# HIV Env fusion – inhibitors of HIV-1 Env-driven cell-cell fusion, primary screen, HeLa-JRFL effector, CEM21 target cells, luciferase | inhibition, % at 12.3 µM | 1.1% of 360,000 active | AID 651610, 2012;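 active = mean replicate inhibition score of at least 50 and every replicate individually at or above 50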;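 also: 0% = plate neutral controls and 100% = maraviroc near 300 nM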
# The depositor's hits bear a star; . = not tested or not shown; [ ] = dose if it differs, or a comment. An excerpt weighted towards active compounds, which were near 3.5% of everything screened.
SMILES,PGC1a acetyl inh,Cneo AK release,rRNA inh HTS,ERAP1 HTS inh,FGF22 binding,HIV Env fusion
COc1ccc(CCC(=O)NCCc2ccc(OC)c(OC)c2)cc1,2,-1,1,2,0,10
Cc1ccc(OCc2ccc(C(=O)NN)o2)cc1C,1,-4,-32*,7,0,-10
Cc1ccc(-c2ccc3c(c2)O[C@@H](CN(C)Cc2cccnc2)[C@H](C)CN([C@H](C)CO)S3(=O)=O)cc1,-17,8,-18,-2,0,75*[16.7 µM]
CC(=O)c1ccc(OC(=O)CCNC(=O)c2ccccc2)cc1,1,0,3,1,0,7
CS(=O)(=O)NCc1nnc(SCc2ccccc2C(F)(F)F)o1,4,.,.,.,.,.
CC(C)=NNc1nc2c(c(=O)[nH]c(=O)n2C)n1CCc1ccccc1,2,.,8,-4,0,-12
Cc1[nH]n(C2=NCCS2)c(=O)c1N=Nc1cccc(C(F)(F)F)c1,.,.,-25*,-6,1,15
O=C(O)c1cccc(N2C(=O)c3ccc(Oc4ccc(Cl)cc4)cc3C2=O)c1,3,.,-36*,5,0,8
Cn1c(CN2CCN(C(=O)c3ccccc3)CC2)nc2cc([N+](=O)[O-])ccc21,.,.,7,-4,0,8
O=C(/C(=C/O)N=Nc1cccc(C(F)(F)F)c1)c1ccccc1,5,.,7,7,43*,7
Cc1cc(N2CCC(C(=O)N3CCN(c4cccc(C)c4C)CC3)CC2)n2ncnc2n1,15,8,.,.,.,67*
CCOC(=O)c1cc(-c2ccc(F)cc2)n(CC(=O)NC(C)CC)c1C (stereo unspecified),.,.,-4,-2,43*,11
COc1ccc(-c2c[n+](CC(=O)N3c4ccccc4Sc4ccccc43)c3n2CCC3)cc1,.,.,-45*,2,0,13
CN(C[C@H](Cc1ccccc1)N(C[C@H](Cc1ccccc1)N(CCc1cc(C(F)(F)F)cc(C(F)(F)F)c1)N=O)N=O)N=O,-10,-1,0,.,0,56*
C[C@@]12CCC3[C@@](CCC4[C@@]3(C)CCC[C@@]4(C)C(=O)O)(CC1=O)C2 (stereo partly specified),.,1,-40,1,0,7
O=C(c1nnsc1S(=O)(=O)c1ccc(Cl)cc1)N1CCOCC1,.,.,4,2,1,27
CC1(C)Cc2c(sc(NC(=S)NC(=O)c3ccccc3)c2C(=O)O)CO1,.,.,-4,0,44*,-4
O=C(c1oc2ccccc2c1CSCc1ccccc1)N1CCN(c2ncccn2)CC1,-44,0,.,.,.,56*
COc1cccc(C2CC(c3cccs3)=NN2S(C)(=O)=O)c1OC (stereo unspecified),.,.,2,0,0,12
Cc1c(CCOC(=O)C23CC4(C)CC(C)(CC(C)(C4)C2)C3)sc[n+]1CC(=O)c1ccccc1,-2,.,-51,6,0,62*
COc1ccccc1-c1cc(-c2ccccc2)nc(SCC(=O)O)c1C#N,13,-5,-12,42*,0,-12
N#Cc1cccc(-c2ccc(C3[C@@H]4CN(S(=O)(=O)c5ccc(F)cc5)C[C@H]3N4)cc2)c1 (stereo partly specified),3,.,1,2,.,.
O=C(/C=C\c1ccccc1OC(=O)c1ccccc1F)c1cc2ccccc2o1,-9,-3,-23*,0,0,-50
C/C=C/c1ccc2c(c1)O[C@H](CN(C)C(=O)NC1CCCCC1)[C@@H](C)CN([C@H](C)CO)S2(=O)=O,3,7,0,1,0,-28[16.7 µM]
N#C[C@H]1[C@@H](c2ccc(-c3cccc(F)c3)cc2)[C@H](CO)N1C(=O)NC1CCCC1,-1,0,-13,-1,0,9[16.7 µM]
